Source: PubChem (The Scripps Research Institute Molecular Screening Center)
GPR7 antagonist = GPR7 receptor antagonists, primary screen, cell-based, fluorescence, single concentration | Neuropeptides B/W receptor type 1 (Homo sapiens), P48145 | GPR7-expressing cells, fluorescence antagonist assay | inhibition, % at 4.4 µM | 290,000 compounds, 1.1% hits | AID 1861, 2009; in the data active means inhibition above about 16%, passing the limit was not always enough;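 further: cells stimulated with the agonist NPW; 0% = agonist with vehicle and 100% = vehicle without agonist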
Target sequence (P48145 whole entry, looked up): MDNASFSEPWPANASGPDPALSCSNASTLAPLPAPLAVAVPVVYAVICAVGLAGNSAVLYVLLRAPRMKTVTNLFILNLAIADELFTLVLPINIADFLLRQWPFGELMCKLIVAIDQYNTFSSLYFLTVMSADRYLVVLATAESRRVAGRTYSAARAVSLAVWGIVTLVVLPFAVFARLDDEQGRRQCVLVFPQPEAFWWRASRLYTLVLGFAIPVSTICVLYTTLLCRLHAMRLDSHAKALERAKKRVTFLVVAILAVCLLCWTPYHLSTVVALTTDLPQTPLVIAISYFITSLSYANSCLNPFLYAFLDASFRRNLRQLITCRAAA
CHO parental Ca = ATP-evoked calcium signal inhibitors, parental CHO, primary screen, counter-screen for OX1R antagonist project, cell-based, fluorescence, Fluo-8 calcium dye; parental CHO-K1, ATP-induced calcium, Fluo-8 fluorescence; inhibition, % at 5.6 µM; 330,000 compounds, 0.63% hits;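 active means inhibition above that plate's mean sample inhibition plus 3 SD, cut at about 26% in these data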;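 further: 0% = ATP-challenged DMSO wells and 100% = DMSO wells without ATP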
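material = parental CHO cells | also added = ATP as calcium-mobilizing challenge | dosing = single point at 5.6 µM | detection = intracellular calcium via Fluo-8 no-wash fluorescent dye | read-out = % inhibition | benchmarks = low control ATP plus DMSO, high control DMSO only | repeats = one well per compound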
GalR3 antagonist = GalR3 antagonists in HEK293 cells, primary screen, cell-based, fluorescence readout; Galanin receptor type 3 (Homo sapiens), O60755; HEK293 GalR3-CNG cAMP membrane potential fluorescence; galR3 body fused to GalR1 C-terminus; inhibition, % at 3 µM; 360,000 compounds, 0.44% hits; AID 651719, 2012;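 active means inhibition above the screen-wide average plus 3 SD, cut at about 13% in these data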;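 further: forskolin and galanin both at EC90 stimulate the cells; cAMP rise reported by CNG channel membrane potential dye signal; 0% = forskolin plus galanin with DMSO and 100% = forskolin alone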
OX1R antag-1 = antagonists of human orexin 1 receptor (OX1R); Orexin/Hypocretin receptor type 1 (Homo sapiens), O43613; OX1R-expressing cells, FRET antagonist read-out; inhibition, % at 6.6 µM; 330,000 compounds, 1.8% hits; in the data active means inhibition mostly above about 38%, no sharp cut-off; inactive means mostly below about 40%;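 further: 0% = agonist challenge alone and 100% = reference antagonist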
OX1R antag-2 = OX1R (HCRTR1) antagonists, primary screen, fluorescence, CHO/OX1R cells, Fluo-8 calcium, orexin A; Fluo-8 calcium fluorescence; inhibition, % at 5 µM; 330,000 compounds, 0.43% hits; AID 434989, 2010;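 active means inhibition above its plate's threshold, mean inhibition of all tested compounds on the plate plus 3 SD, cut at about 37% in these data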;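 further: 0% = orexin A challenge wells and 100% = SB-334867-A antagonist wells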
GPR7 antag cf = GPR7 receptor antagonists, confirmation, cell-based, fluorescence, single concentration | shares compounds with GPR7 antagonist | GPR7-expressing cells, calcium fluorescence antagonist mode | inhibition, % at 4.4 µM | 2,400 compounds, 52% hits | AID 1952, 2009; in the data active means inhibition above about 24%;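 further: stimulated with the GPR7 agonist NPW; 0% = agonist plus vehicle and 100% = vehicle alone without agonist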
MCHR1 antagonist = MCHR1 antagonists in cells, counter-screen for GPR7 antagonist project, cell-based, fluorescence, human. shares compounds with GPR7 antagonist. MCHR1-expressing cells, fluorescence antagonist assay. inhibition, % at 4.4 µM. 2,400 compounds, 62% hits. AID 2148, 2009; in the data active means inhibition above about 22%;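 further: 0% = vehicle with agonist and 100% = vehicle without agonist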
Active calls of the source: *; nt = not tested or not shown. A selection: hits, their analogues and other compounds. The true share with any hit is near 3.1%.

SMILES	GPR7 antagonist	CHO parental Ca	GalR3 antagonist	OX1R antag-1	OX1R antag-2	GPR7 antag cf	MCHR1 antagonist
c1cc2n(c1)-c1c(ccc3c1OCO3)CNC2c1ccc2c(c1)OCO2 (stereo not given)	25*	-14	-5	17	-5	49*	30*
O=P(Nc1ccccc1)(Oc1ccccc1)Oc1ccccc1	-5	-8	-5	27	-7	nt	nt
O=C(NCCN1CCC2(CC1)C(=O)NCN2c1ccccc1)c1ccc2ccccc2c1	nt	nt	-5	nt	nt	nt	nt
OC(c1cccc(Cl)c1)(c1cccc(Cl)c1)C1CN2CCC1CC2 (stereo not given)	34*	-1	-11	4	-19	44*	51*
Cc1nc2cc(C(F)(F)F)ccc2n1C1CCN(Cc2nnnn2Cc2cccs2)CC1	32*	61*	-6	-1	43*	47*	38*
c1ccc2c(c1)Sc1ccccc1N2CC1CN2CCC1CC2 (stereo not given)	30*	-3	nt	14	-10	47*	41*
CN1CC=C(/C=C/c2ccc(-c3ccccc3)cc2)CC1	51*	22	nt	-1	20	63*	51*
CC(=O)Nc1nnc(CCN(CCc2nnc(NC(C)=O)s2)[N+](=O)[O-])s1	32*	8	-7	3	2	-8	-5
O=C(COc1ccc(Cl)cc1)N1CCN(Cc2ccc([N+](=O)[O-])cc2)CC1	30*	-16	-5	18	-21	28*	46*
CCOc1cc2c(cc1OCC)-n1cccc1C(c1ccc(C(C)C)cc1)NC2 (stereo not given)	36*	56*	-12	16	8	34*	62*
Cc1ccc(C(=O)N[C@@H](C)CN2C3=NC[C@@H](Cc4ccccc4)N3C[C@H]2Cc2ccc(O)cc2)cc1Br	17	-11	-5	6	-3	nt	nt
COC(=O)C1=C(c2cccc(OCc3ccccc3)c2)C[C@@H]2CC[C@H]1N2C(=O)NCc1ccccc1	nt	-34	-3	7	-22	nt	nt
FC(F)(F)c1cccc(C2NCc3ccccc3-n3cccc32)c1 (stereo not given)	5	-32	-4	4	-29	nt	nt
C[C@]12CCC3[C@@H](CCC4=CC(=O)CC[C@@]43C=O)C1CCC2=O (stereo not given in full)	28*	1	-5	-6	13	-9	7
COC(=O)C1=C(c2ccc3ccccc3c2)C[C@@H]2CC[C@H]1N2C(=O)NCC1CC1	nt	-12	-5	18	-10	nt	nt
Cc1nonc1-c1nc(-c2nonc2N)n[nH]1	32*	11	-1	12	-23	13	4
CC1COC2N=C(N[N+](=O)[O-])NC2O1 (stereo not given)	-16	5	-6	12	-2	nt	nt
COc1ccc(-[n+]2c(-c3ccccc3)cc(-c3ccc(C)cc3)cc2-c2ccccc2)cc1	72*	45*	-12	27	18	70*	65*
COc1cccc2cc(-c3cc(=O)oc4ccc(OC(=O)N(C)C)cc34)oc12	-2	-17	1	15	-16	nt	nt
CCN(CCCl)c1cc(CN(C)C)cc(NC(=O)c2ccc(C(=O)Nc3cc(CN(C)C)cc(N(CC)CCCl)c3)cc2)c1	nt	nt	-3	nt	nt	nt	nt
CCOC(=O)C(O)(c1ccc(N(C)C(=O)c2ccc(Cl)c(Cl)c2)cc1)C(F)(F)F (stereo not given)	16	-21	4	20	-38	nt	nt
O=[N+]([O-])c1ccc(N2CCCC2)c(F)c1Br	8	5	-4	26	-8	nt	nt
C[n+]1c(-c2ccccc2)cc(CCCCc2cc(-c3ccccc3)[n+](C)c(-c3ccccc3)c2)cc1-c1ccccc1	9	-20	-4	32	-26	nt	nt
CC12CN3CCN(C1)CC(C)(C3)C2=NN	-14	6	1	-2	-4	nt	nt
CCCC[C@@H](C)C[C@@H](C)C(=O)N(C)[C@@H](CC(C)C)C(=O)N[C@H](C(=O)N(C)[C@H](C(=O)N1C[C@@H](O)C[C@H]1C(=O)N1C(=O)C=C[C@@H]1C)C(C)C)C(C)OC(C)=O (stereo not given in full)	nt	-24	nt	52*	-22	nt	nt
